# Source: PubChem BioAssay
# Active and inactive are the calls of the source.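 Rule for the calls, unless noted: active = fluorescence slope after compound addition differing from the mean of all screened samples at 99.7% confidence, in either direction; inactive = the rest.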
# Columns and labels:
# [1] = inhibitors of TNFa-induced NFkB p65 translocation, primary screen, imaging, HUVEC, MLSMR starter and 10KST1 sets (AID 438;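 active = inhibition above 20% together with a positive visual image hit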;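 note: compound added about 3h40 before a 20 min TNFalpha stimulation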;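 for inhibition: signal is the nuclear over cytoplasmic p65 intensity ratio per well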); details: HUVEC TNFa-induced p65 nuclear translocation; cell count: measured here: nuclei count (cytotoxicity indicator), at 2.08 µM; inhibition: at 2 µM, stronger effect = higher value, 0% TNFa-plus-vehicle, 100% no-TNFa wells
# [2] = endothelial E-selectin expression blockers – imaging, HUVEC, immunofluorescence, MLSMR starter and 10KST1 sets, primary screen (AID 487;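 active = visually confirmed hit in the image check and inhibition above 20%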;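 for inhibition: signal is fraction of cell area covered by stained E-selectin grains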;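 for nuclei count: 100% = median nuclei count of all wells on the same plate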); details: HUVEC TNFalpha-induced E-selectin immunofluorescence imaging, at 2 µM; inhibition: stronger effect = higher value; nuclei count: measured here: cell number, toxicity
# [3] = Primary imaging screen for DUSP6 inhibitors that restore phospho-Erk in transfected HeLa cells, chemical complementation (AID 609;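 active = compounds giving at least 50% inhibition in the cell-based MKP-3 phosphatase rescue imaging test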;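 for inhibition: phospho-Erk level distribution per well compared with pooled transfected vehicle control wells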); details: HeLa MKP-3 transfected, phospho-Erk imaging KS statistic, at 10 µM, cells stimulated with TPA for 15 min
# [4] = molecular target: Dual specificity protein phosphatase 6 (Homo sapiens) (UniProt Q16828); assay: as above; details: HeLa MKP-3 transfected, phospho-Erk imaging KS statistic; at 10 µM; stronger effect = higher value; cells stimulated with TPA for 15 min
# Chain of Dual specificity protein phosphatase 6 (Homo sapiens) (Q16828 whole entry, looked up): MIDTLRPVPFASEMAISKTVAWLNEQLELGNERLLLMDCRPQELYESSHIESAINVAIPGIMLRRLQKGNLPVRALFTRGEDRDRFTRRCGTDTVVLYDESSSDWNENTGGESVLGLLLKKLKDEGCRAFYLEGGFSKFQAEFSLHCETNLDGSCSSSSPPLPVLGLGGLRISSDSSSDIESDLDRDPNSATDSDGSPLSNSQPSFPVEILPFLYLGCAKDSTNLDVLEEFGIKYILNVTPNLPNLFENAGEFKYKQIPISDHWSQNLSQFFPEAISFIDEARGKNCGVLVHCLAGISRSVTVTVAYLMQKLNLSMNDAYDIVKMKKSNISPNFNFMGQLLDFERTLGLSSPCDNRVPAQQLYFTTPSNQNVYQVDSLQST
# [5] = molecular target: Voltage-gated potassium channel subunit beta-2 (Rattus norvegicus) (UniProt P62483); assay: inhibitors of rat Kvbeta2 reductase activity – biochemical, NADPH fluorescence, primary screen (AID 622;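 active = fluorescence slope higher than the sample average by over 3 SD, cut at about -0.22 in these data, passing the limit was not always enough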;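 note: slope of raw intensity against log time taken from 70 to 1610 s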); details: recombinant KvBeta, 4-cyanobenzaldehyde reduction, at 10 µM, stronger effect = higher value
# Chain of Voltage-gated potassium channel subunit beta-2 (Rattus norvegicus) (P62483 whole entry, looked up): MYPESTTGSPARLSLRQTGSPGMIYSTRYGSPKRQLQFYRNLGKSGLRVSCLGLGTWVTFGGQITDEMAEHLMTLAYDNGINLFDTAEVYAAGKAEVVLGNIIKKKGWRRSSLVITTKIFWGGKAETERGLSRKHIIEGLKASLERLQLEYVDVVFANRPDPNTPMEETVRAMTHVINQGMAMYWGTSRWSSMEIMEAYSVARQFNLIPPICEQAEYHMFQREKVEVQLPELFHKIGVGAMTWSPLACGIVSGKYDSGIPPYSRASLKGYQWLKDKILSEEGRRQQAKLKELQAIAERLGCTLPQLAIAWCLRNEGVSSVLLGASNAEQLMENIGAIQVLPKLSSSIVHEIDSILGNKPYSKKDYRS
# [6] = molecular target: Voltage-gated potassium channel subunit beta-2 (Rattus norvegicus) (UniProt P62483); assay: enhancers of rat Kvbeta2 NADPH turnover – biochemical, NADPH fluorescence, primary screen (AID 623;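 active = NADPH fluorescence slope more negative than the mean of all samples by about 3 SD, 99.7% confidence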;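 note: fluorescence intensity change per second fitted from 20 to 320 s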); details: Recombinant KvBeta, NADPH fluorescence decrease slope, 10 min; at 10 µM; stronger effect = lower value
# [7] = molecular target: Alpha-2C adrenergic receptor (Homo sapiens) (UniProt P18825); assay: compounds altering alpha2C-coupled GIRK flux – cell-based, HEK293 alpha2C/GIRK1/2, thallium flux, primary screen (AID 624); details: thallium flux BTC fluorescence, at 10 µM, actives lie on both sides;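 note: slope of fluorescence ratio to pre-addition baseline per second over 15 to 24 s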
# Chain of Alpha-2C adrenergic receptor (Homo sapiens) (P18825 whole entry, looked up): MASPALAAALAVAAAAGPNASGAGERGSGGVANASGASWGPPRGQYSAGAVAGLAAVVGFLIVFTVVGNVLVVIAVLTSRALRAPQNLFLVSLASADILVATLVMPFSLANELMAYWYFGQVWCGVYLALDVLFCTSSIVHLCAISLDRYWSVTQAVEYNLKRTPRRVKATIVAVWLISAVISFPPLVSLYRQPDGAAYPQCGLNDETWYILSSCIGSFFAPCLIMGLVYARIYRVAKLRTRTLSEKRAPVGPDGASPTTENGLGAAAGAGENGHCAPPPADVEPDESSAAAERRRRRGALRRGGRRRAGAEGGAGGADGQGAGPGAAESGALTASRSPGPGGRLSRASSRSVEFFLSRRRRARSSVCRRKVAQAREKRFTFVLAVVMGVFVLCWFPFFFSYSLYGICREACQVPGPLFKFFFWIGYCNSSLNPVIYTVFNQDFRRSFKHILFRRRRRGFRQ
# [8] = inhibitors of larval lipid processing in zebrafish, primary screen, whole organism, PED6 fluorescence, gall bladder and intestine (AID 686;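 active = a full or partial loss of lipid-probe fluorescence in the fish gall bladder, intestine or both, judged by eye; inactive = no fluorescence loss, or compound toxic to the fish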;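 note: larvae 5 to 7 days old with five fish per well; signal comes from phospholipase A2 cleavage of quenched PED6 carried via bile; overnight exposure to compound and PED6 before scoring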); details: Zebrafish larvae PED6 lipid processing, fluorescence scoring; screened at 20 µM (by protocol)
# Outline: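 system = live zebrafish larvae aged 5-7 days, whole organism | probe or stimulus = ingested quenched lipid PED6 at 100 nM | doses = 20 µM single dose | timing = overnight exposure | detection = fluorescence microscopy with visual scoring of gall bladder and intestine | read-out = visual per-well fluorescence inhibition score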
# [9] = loss of swimming-algae plug formation – whole organism, Chlamydomonas reinhardtii, WT vs cilia-less mutant, absorbance, 96-well, primary screen (AID 463189;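 active = inhibition at or above 50% relative to wild type and mutant plate controls; inactive = inhibition below 50%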;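 note: 0% = wild type cc124 cells in DMSO and 100% = ciliumless bld1 mutant cells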); details: Chlamydomonas reinhardtii gravitaxis, OD600 absorbance, 2 days; at 10 µM; stronger effect = higher value
# [10] = measured here: cell density z-score
# [11] = measured here: nuclear c-Myc green intensity z-score
# [12] = measured here: nuclear pErk red intensity z-score, stronger effect = higher value
Structure (SMILES),cell count [1],inhibition [1],inhibition [2],nuclei count [2],"z-score [3, 10]","z-score [3, 11]","z-score [3, 12]",inhibition [4],fluorescence slope [5],NADPH fluorescence slope [6],slope [7],outcome [8],inhibition [9]
Cn1c2c(c(=O)n(C)c1=O)C(NC(=O)c1cccs1)(C(F)(F)F)C(=O)N2 (stereo unspecified),497,3.5% (inactive),-80.8% (inactive),147%,1.78,-0.706,-0.81,8.76% (inactive),-0.537 (inactive),-9.1e-06 (inactive),0.00621 (inactive),inactive,24.7% (inactive)
COc1cccc(-c2nn3c(-c4ccco4)nnc3s2)c1,611,-8.6% (inactive),16.8% (inactive),155%,0.808,-0.226,-0.00224,2.92% (inactive),-0.406 (inactive),-0.000142 (inactive),0.00559 (inactive),inactive,-2.32% (inactive)
CCOc1ccc(-n2c(SCc3ccc(C#N)cc3)nnc2-c2cccnc2)cc1,343,-6% (inactive),6.3% (inactive),157%,0.958,-0.128,0.447,13.4% (inactive),-0.421 (inactive),-0.00013 (inactive),0.00481 (inactive),inactive,-11.3% (inactive)
Clc1ccc(SCc2cn3ccsc3n2)cc1,516,-11.3% (inactive),-61.5% (inactive),170%,-0.751,0.432,-0.146,-11% (inactive),-0.476 (inactive),-0.000195 (inactive),0.0044 (inactive),inactive,31.1% (inactive)
N#Cc1ccc(-c2cccnc2)nc1SCC(=O)Nc1sc2c(c1C#N)CCC2,539,-25.4% (inactive),-101% (inactive),144%,0.414,0.682,0.527,-9.66% (inactive),-0.501 (inactive),-5.3e-05 (inactive),0.00453 (inactive),inactive,-0.076% (inactive)
Cc1[nH]nc2cn[nH]c12,531,-7.3% (inactive),-92.8% (inactive),130%,-0.515,1.09,1.21,-5.89% (inactive),-0.526 (inactive),-5.7e-05 (inactive),0.00413 (inactive),inactive,4.67% (inactive)
CC(C)(C)C1=Nn2c(nnc2-c2ccco2)SC1,663,-3.7% (inactive),-70.4% (inactive),165%,-0.164,0.534,-0.139,-6.06% (inactive),-0.423 (inactive),-0.000133 (inactive),0.00705 (inactive),inactive,-3.69% (inactive)
CCc1ccc(NC(=O)CSC2=C(C#N)C(c3ccco3)C3=C(CCCC3=O)N2)cc1 (stereo unspecified),461,-1.3% (inactive),-13.8% (inactive),117%,-0.838,1.11,0.462,5.57% (inactive),-0.501 (inactive),-8.3e-05 (inactive),0.00507 (inactive),inactive,-1.64% (inactive)
Nc1nc(NC(=O)Cc2ccccc2)nn1-c1ccccc1,330,-5.8% (inactive),16% (inactive),153%,-1.12,1.13,0.973,9.42% (inactive),-0.381 (inactive),-0.000121 (inactive),0.00768 (inactive),inactive,14.3% (inactive)
CCCCOc1cccc(-c2nnc(N)s2)c1,629,-13.6% (inactive),29.1% (inactive),161%,-0.391,0.503,-0.82,-13.3% (inactive),-0.395 (inactive),-4.2e-05 (inactive),0.00766 (inactive),inactive,-2.21% (inactive)
CC(C(=O)N1CCOCC1)N1C(=O)c2ccccc2C1=O (stereo unspecified),306,-3% (inactive),-45.1% (inactive),96%,1.24,-0.122,-1.67,-8.76% (inactive),-0.419 (inactive),2.4e-06 (inactive),0.0049 (inactive),inactive,15.3% (inactive)
CCOc1cccc(-c2nnc3sc(COc4ccccc4)nn23)c1,537,-7.5% (inactive),40.9% (inactive),91.9%,1.73,-0.94,-0.568,-4.27% (inactive),-0.433 (inactive),-9.6e-05 (inactive),0.00533 (inactive),inactive,17.6% (inactive)
c1coc(-c2nnc3sc(C4CCCCC4)nn23)c1,653,-0.1% (inactive),-85.2% (inactive),170%,-0.617,-0.759,-0.627,1.12% (inactive),-0.451 (inactive),-0.000143 (inactive),0.00424 (inactive),inactive,77.6% (active)
CCOC(=O)CSc1nc(C)c(C(C)=O)cc1C#N,623,-18.6% (inactive),-0.7% (inactive),147%,-0.31,-1.06,-1.5,-0.624% (inactive),-0.403 (inactive),-1.7e-05 (inactive),0.00581 (inactive),inactive,43.9% (inactive)
CC(C)c1cc(NCCN2CCOCC2)n2c(nc3ccccc32)c1C#N,530,-16.7% (inactive),-13.5% (inactive),100%,0.71,0.53,-0.442,10.1% (inactive),-0.493 (inactive),-8.7e-06 (inactive),0.00455 (inactive),inactive,-6.96% (inactive)
CCCCCCc1cc2cc(-c3nnc(-c4ccccc4O)o3)c(=O)oc2cc1O,473,-2.3% (inactive),-99.6% (inactive),122%,-0.061,1.83,-1.3,-7.79% (inactive),-0.274 (inactive),5.9e-06 (inactive),0.0685 (active),inactive,13.3% (inactive)
CC1(C)Cc2c(sc3nc(SCC#N)n(C4CCCCC4)c(=O)c23)CO1,633,-10.8% (inactive),51% (inactive),154%,-1.73,0.192,0.926,6.04% (inactive),-0.356 (inactive),-4.5e-05 (inactive),0.0054 (inactive),inactive,-8.06% (inactive)
COc1cccc(-c2nc(NCC3CCCO3)c3ccccc3n2)c1O (stereo unspecified),553,-3.3% (inactive),-74.2% (inactive),131%,-1.22,0.707,0.124,1.6e-07% (inactive),-0.34 (inactive),-2.8e-05 (inactive),0.00373 (inactive),inactive,55.5% (active)
CCOC(=O)c1[nH]c2cc3c(cc2c1NC(=O)CN1CCc2ccccc2C1)OCO3,523,0.1% (inactive),-11.1% (inactive),104%,-0.283,-0.223,-0.654,-1.75% (inactive),-0.248 (inactive),-1e-07 (inactive),0.00381 (inactive),inactive,25.5% (inactive)
CCOC(=O)c1ccc(N=CC2=C(O)CC(c3ccco3)CC2=O)cc1 (stereo unspecified),411,-17.7% (inactive),-249% (inactive),188%,1.91,-1.05,0.242,16% (inactive),-0.351 (inactive),-1.6e-05 (inactive),0.00521 (inactive),inactive,1.78% (inactive)
Cc1c(/C(O)=C2\C(=O)C(=O)N(CCN(C)C)C2c2cccs2)cnn1-c1ccccc1 (stereo unspecified),544,1.9% (inactive),-68.6% (inactive),127%,1.03,-0.0076,0.683,-5.26% (inactive),-0.578 (inactive),-3.3e-05 (inactive),0.00515 (inactive),inactive,-16.4% (inactive)
CC(C)CC(=O)Nc1ncnc2c1C(=O)CC(C)(C)C2,635,-9.9% (inactive),35.4% (inactive),167%,0.463,-0.408,0.517,1.12% (inactive),-0.413 (inactive),-5.4e-05 (inactive),0.00518 (inactive),inactive,-3.52% (inactive)
Cc1nc(SCC(=O)c2ccccc2)c(C#N)c(-c2ccco2)c1C(=O)NCc1ccco1,391,0.8% (inactive),17.3% (inactive),138%,0.205,-0.115,1.15,11.4% (inactive),-0.39 (inactive),-0.000131 (inactive),0.0062 (inactive),inactive,10.9% (inactive)
Nc1[nH]nc2nc(NCc3ccccc3)c3c(c12)CCN(Cc1ccccc1)C3,638,-12.3% (inactive),20% (inactive),190%,1.59,-1.42,-0.833,15.1% (inactive),-0.502 (inactive),-6.3e-05 (inactive),0.00406 (inactive),inactive,6.13% (inactive)
COc1ccccc1Nc1ncc(-c2cccs2)s1,545,-13.8% (inactive),-286% (inactive),200%,-0.0769,-1.21,0.25,1.48% (inactive),-0.5 (inactive),-5.4e-05 (inactive),0.00327 (inactive),inactive,11.6% (inactive)
CCOC(=O)CSc1nc2ccccc2c(=O)n1C,636,-9.5% (inactive),-24.4% (inactive),170%,-0.479,1.67,1.83,-5.89% (inactive),-0.523 (inactive),-3.8e-05 (inactive),0.00573 (inactive),inactive,-11.1% (inactive)
CCCc1cc(C(=O)Cc2ccc(F)cc2)c(O)cc1O,563,-8.9% (inactive),-180% (inactive),128%,0.0278,-0.762,-1.21,19.8% (inactive),-0.507 (inactive),-3.4e-06 (inactive),0.00499 (inactive),inactive,74.4% (active)
